ChEMBL document CHEMBL1123678, “Octahydropyrazino[2',3':3,4]pyrido[1,2-a]indoles. A new class of potent antihypertensive agents” (1987)

Tests used:
Rattus norvegicus [1] = experiment: Antagonism of vasopressor responses to epinephrine as a measure of the alpha-1-adrenoceptor blocking activity at 50 mg/kg administered orally was reported to be reversed; format: functional, organism-based; design: dose 50 mg/kg
Rattus norvegicus [2] = experiment: Antihypertensive activity was determined in cannulated spontaneously hypertensive rats(SHR) and maximum decrease of mean arterial blood pressure (MABP) at 50 mg/kg oral dose; format: functional, Artery
Outline: (§1)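 Cannulated SHR given compound by gastric gavage in 0.5% methylcellulose (5 mL/kg), doses 0.1–50 mg/kg, 4–8 animals per dose, after 1-h equilibration. MABP recorded for 4 h; maximal % decrease reported with time to peak effect. Significance by two-way analysis of variance.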

Rattus norvegicus [3] = experiment: Antihypertensive activity was determined in cannulated spontaneously hypertensive rats(SHR) and marked bradycardia was reported at a dose of 5 mg/kg; format: functional, organism-based; design: dose 5 mg/kg
Rattus norvegicus [4] = experiment: Antihypertensive activity was determined in cannulated spontaneously hypertensive rats(SHR) and marked bradycardia was reported at a dose of 10 mg/kg; format: functional, organism-based; design: dose 10 mg/kg
Rattus norvegicus [5] = experiment: Vasopressor responses to epinephrine as a measure of the alpha-1-adrenoceptor blocking activity at 5 mg/kg administered orally was reported to be reveresed; format: functional, organism-based; design: dose 5 mg/kg
Rattus norvegicus [6] = experiment: Antihypertensive activity was determined in cannulated spontaneously hypertensive rats(SHR) and maximum decrease of mean arterial blood pressure (MABP) at 5 mg/kg oral dose; format: functional, Artery; outline: as §1
Rattus norvegicus [7] = experiment: Antihypertensive activity was determined in cannulated spontaneously hypertensive rats(SHR) and maximum decrease of mean arterial blood pressure (MABP) at 1 mg/kg oral dose; format: functional, Artery; outline: as §1
Rattus norvegicus [8] = experiment: Vasopressor responses to epinephrine as a measure of the alpha-1-adrenoceptor blocking activity at 10 mg/kg administered orally was reported to be reveresed; format: functional, organism-based; design: dose 10 mg/kg
Rattus norvegicus [9] = experiment: Antihypertensive activity was determined in cannulated spontaneously hypertensive rats(SHR) and maximum decrease of mean arterial blood pressure (MABP) at 10 mg/kg oral dose; format: functional, Artery; outline: as §1
Rattus norvegicus [10] = experiment: Vasopressor responses to epinephrine as a measure of the alpha-1-adrenoceptor blocking activity at 1 mg/kg administered orally was reported to be reveresed; format: functional, organism-based; design: dose 1 mg/kg

| Structure (SMILES) | Activity (Rattus norvegicus [1]) | Decrease in MABP (Rattus norvegicus [2]) [%] | HR (Rattus norvegicus [3]) | HR (Rattus norvegicus [4]) | Activity (Rattus norvegicus [5]) | Decrease in MABP (Rattus norvegicus [6]) [%] | Decrease in MABP (Rattus norvegicus [7]) [%] | Activity (Rattus norvegicus [8]) | Decrease in MABP (Rattus norvegicus [9]) [%] | Activity (Rattus norvegicus [10]) |
| --- | --- | --- | --- | --- | --- | --- | --- | --- | --- | --- |
| CCN1CCN(CCOc2ccccc2)C2CCn3c(c(C)c4ccccc43)C21.Cl.Cl (stereo not given) | Antagonism reversed | 22 | – | – | – | – | – | – | – | – |
| CCN1CCN(CC)[C@H]2c3c(C)c4ccccc4n3CC[C@@H]21.Cl.Cl | – | – | Heart rate response was reported to be reduce by 10-25% after 4 hr at a dose of 25 mg/kg | Heart rate response was reported to be reduce by 10-25% after 4 hr at a dose of 25 mg/kg | Vasopressor response reveresed | 28 | 14 | Vasopressor response reveresed | 32 | Vasopressor response reveresed |
